Data: publication PMC11253873 (RSC Medicinal Chemistry, 2024)
≈ marks a conversion by molar mass, not a printed value. Where “and” joins values, the source holds several entries; their conditions need not be identical. Equal entries are not always repeated. Where two headings read alike, the source gives them in different places.

Tests used:
[1] = test system: Mtb H37Rv; assay: microbe, parasite or virus in culture; type: cell-based, Mycobacterium tuberculosis; settings: for MIC: Mycobacterium tuberculosis, H37RV, 336 h, read-out: Mtb MIC; for Mtb MIC: value in parentheses, Mtb H37Rv, 2 weeks
[2] = molecular target: T1, MtbDXR (Mycobacterium tuberculosis, UniProt P9WNS1); assay: DXR enzyme inhibition assay; type: biochemical; settings: values in parentheses; compound at 100 μM
T1 sequence (P9WNS1 1-413): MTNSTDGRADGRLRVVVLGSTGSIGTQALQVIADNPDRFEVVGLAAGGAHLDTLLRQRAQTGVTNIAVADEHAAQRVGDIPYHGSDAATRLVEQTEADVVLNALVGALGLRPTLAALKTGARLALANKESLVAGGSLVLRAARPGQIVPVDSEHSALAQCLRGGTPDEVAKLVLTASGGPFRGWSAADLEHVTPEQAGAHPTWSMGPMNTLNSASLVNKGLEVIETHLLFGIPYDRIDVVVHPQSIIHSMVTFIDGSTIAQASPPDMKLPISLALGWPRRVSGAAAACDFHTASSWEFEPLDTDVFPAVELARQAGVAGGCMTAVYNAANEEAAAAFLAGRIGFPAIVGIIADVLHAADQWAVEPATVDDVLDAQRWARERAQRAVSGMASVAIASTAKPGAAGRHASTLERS

[3] = test system: Pf3D7 parasites; assay: P. falciparum growth inhibition assay; type: cell-based, Plasmodium falciparum; settings: read-out: Pf IC50, 3 days, PicoGreen DNA content
How it was run: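 Asynchronous cultures of wild-type 3D7 and fosmidomycin-resistant had1 strain E1-C12 are kept at 2% hematocrit in supplemented RPMI-1640 with 0.5% Albumax, under 5% O2/5% CO2/90% N2 at 37 °C. Parasites are diluted to 0.5% parasitemia and exposed to 1.2 nM–492.4 μM test compound from the start. After 3 days, DNA is read with PicoGreen (ex 485/em 528 nm). IC50 comes from a 4-parameter nonlinear fit. Technical duplicates, biological triplicate.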

[4] = molecular target: T2, PfDXR (Plasmodium falciparum, UniProt Q8IKG4); assay: DXR enzyme inhibition assay; type: biochemical; settings: values in parentheses; compound at 100 μM
T2 sequence (Q8IKG4 73-488): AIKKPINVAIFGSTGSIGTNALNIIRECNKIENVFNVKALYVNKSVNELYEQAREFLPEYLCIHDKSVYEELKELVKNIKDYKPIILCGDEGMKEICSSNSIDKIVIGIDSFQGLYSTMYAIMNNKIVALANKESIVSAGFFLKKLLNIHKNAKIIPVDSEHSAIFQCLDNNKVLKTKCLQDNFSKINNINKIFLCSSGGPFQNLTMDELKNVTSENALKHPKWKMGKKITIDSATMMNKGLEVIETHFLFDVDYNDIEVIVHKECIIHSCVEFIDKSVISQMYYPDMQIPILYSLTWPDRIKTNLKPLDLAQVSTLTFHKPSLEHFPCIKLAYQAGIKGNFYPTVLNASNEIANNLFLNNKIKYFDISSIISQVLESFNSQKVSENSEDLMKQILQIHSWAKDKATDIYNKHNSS

[5] = test system: Pf3D7 parasites; settings: read-out: Pf IC50; P. falciparum parasites; cited from earlier work
[6] = test system: Mtb H37Rv; settings: cited from earlier work

Compound: CC(=O)N(CCC(c1ccc(Cl)c(Cl)c1)P(=O)(OCOC(=O)C(C)(C)C)OCOC(=O)C(C)(C)C)OCCCCc1ccccc1 (stereo not drawn) [Compound 7g, ({[1-(3,4-Dichlorophenyl)-3-[N-(4-phenylbutoxy)acetamido]propyl]({[(2,2-dimethylpropanoyl)oxy]methoxy})phosphoryl}oxy) methyl 2,2-dimethylpropanoate]
- MIC [1]: 12.5 µg/mL (≈ 17.8 µM)

Compound: Diammonium {3-[N-(benzyloxy)acetamido]-1-(3,4-dichlorophenyl)propyl} phosphonate [Compound 6b]
- Mtb MIC [1]: > 214 µM
- Mtb DXR percent remaining enzyme activity at 100 μM [2]: (34.20) percent
- IC50 [3]: 31.5 ± 7.85 µM
- Pf DXR percent remaining enzyme activity at 100 μM [4]: (26.66) percent

Compound: CC(=O)N(CCC(c1ccc(Cl)c(Cl)c1)P(=O)(O)O)OCc1ccc2ccccc2c1.N.N (stereo not drawn) [Compound 6c]
- MIC [1]: 12.5 µg/mL

Compound: CC(=O)N(CCC(c1ccc(Cl)c(Cl)c1)P(=O)(OCOC(=O)C(C)(C)C)OCOC(=O)C(C)(C)C)OC(C)c1ccc(F)cc1 (stereo not drawn) [Compound 7n, ({[1-(3,4-Dichlorophenyl)-3-{N-[1-(4-fluorophenyl)ethoxy]acetamido}propyl]({[(2,2-dimethylpropanoyl)oxy]methoxy})phosphoryl}oxy)methyl 2,2-dimethylpropanoate]
- MIC [1]: 4.6 µg/mL (≈ 6.64 µM)

Compound: [({3-[N-({[1,1′-Biphenyl]-4-yl}methoxy)acetamido]-1-(3,4-dichlorophenyl)propyl}({[(2,2-dimethylpropanoyl)oxy] methoxy}) phosphoryl)oxy] methyl-2,2-dimethylpropanoate [Compound 7d]
- Mtb MIC [1]: 17.0 µM
- IC50 [3]: 8.78 ± 0.92 µM

Compound: CC(=O)N(CCC(c1ccc(Cl)c(Cl)c1)P(=O)(O)O)OCc1ccc(-c2ccc(C(C)C)cc2)cc1.N.N (stereo not drawn) [Compound 6i]
- MIC [1]: 25 µg/mL

Compound: Diammonium [3-{acetyl[1-(4-trifluoromethylphenyl)ethoxy]amino}-1-(3,4-dichlorophenyl)propyl] phosphonate [Compound 6m]
- Mtb MIC [1]: > 91 µM
- Mtb DXR percent remaining enzyme activity at 100 μM [2]: (59.60) percent
- IC50 [3]: 79.2 ± 12.1 µM
- Pf DXR percent remaining enzyme activity at 100 μM [4]: (74.69) percent

Compound: CC(=O)N(O)CCCP(=O)(O)O [2(FR), FR900098]
- IC50 [5]: 0.511 µM
- Mtb MIC [6]: >500 μg mL^−1 and >500 (ref. [34]) μg mL^−1

Compound: CC(=O)N(CCC(c1ccc(Cl)c(Cl)c1)P(=O)(OCOC(=O)C(C)(C)C)OCOC(=O)C(C)(C)C)OCc1ccccc1 (stereo not drawn) [Compound 7b, [({3-[N-(Benzyloxy)acetamido]-1-(3,4-dichlorophenyl)propyl}({[(2,2-dimethylpropanoyl)oxy]methoxy})phosphoryl)oxy]methyl 2,2-dimethylpropanoate]
- MIC [1]: 6.25 µg/mL (≈ 9.46 µM)

Compound: CC(=O)N(CCC(c1ccc(Cl)c(Cl)c1)P(=O)(OCOC(=O)C(C)(C)C)OCOC(=O)C(C)(C)C)OCc1ccc(-c2ccc(C(C)C)cc2)cc1 (stereo not drawn) [Compound 7i, ({[1-(3,4-Dichlorophenyl)-3-(N-{[4′-(propan-2-yl)-[1,1′-biphenyl]-4-yl]methoxy}acetamido)propyl]({[(2,2-dimethylpropanoyl)oxy]methoxy})phosphoryl}oxy)methyl 2,2-dimethylpropanoate]
- MIC [1]: > 100 µg/mL

Compound: Diammonium {3-[N-({[1,1′-biphenyl]-4-yl}methoxy)acetamido]-1-(3,4-dichlorophenyl) propyl} phosphonate [Compound 6d]
- Mtb MIC [1]: 23.1 µM
- Mtb DXR percent remaining enzyme activity at 100 μM [2]: (93.90) percent
- IC50 [3]: 86.4 ± 10.1 µM
- Pf DXR percent remaining enzyme activity at 100 μM [4]: (26.97) percent

Compound: CC(=O)N(O)CCC(c1ccc(Cl)c(Cl)c1)P(=O)(OCOC(=O)C(C)(C)C)OCOC(=O)C(C)(C)C (stereo not drawn) [Compound 7a, ({[1-(3,4-Dichlorophenyl)-3-(N-hydroxyacetamido)propyl]({[(2,2-dimethylpropanoyl)oxy]methoxy})phosphoryl}oxy)methyl 2,2-dimethylpropanoate]
- MIC [1]: 4.6 µg/mL (≈ 8.06 µM)

Compound: CC(=O)N(CCC(c1ccc(Cl)c(Cl)c1)P(=O)(OCOC(=O)C(C)(C)C)OCOC(=O)C(C)(C)C)OC(C)c1ccccc1 (stereo not drawn) [Compound 7e, ({[1-(3,4-Dichlorophenyl)-3-[N-(1-phenylethoxy)acetamido]propyl]({[(2,2-dimethylpropanoyl)oxy]methoxy})phosphoryl}oxy) methyl 2,2-dimethylpropanoate]
- MIC [1]: 9.4 µg/mL and 13.9 µM

Compound: O=CN(O)CCCP(=O)(O)O [1(Fos), Fosmidomycin]
- Mtb MIC [6]: >500 μg mL^−1 and >500 (ref. [34]) μg mL^−1

Compound: CC(=O)N(CCC(c1ccc(Cl)c(Cl)c1)P(=O)(OCOC(=O)C(C)(C)C)OCOC(=O)C(C)(C)C)OC(C)c1ccc(Cl)cc1 (stereo not drawn) [Compound 7j, ({[1-(3,4-Dichlorophenyl)-3-{N-[1-(4-chlorophenyl)ethoxy]acetamido}propyl]({[(2,2-dimethylpropanoyl)oxy]methoxy})phosphoryl}oxy)methyl 2,2-dimethylpropanoate]
- MIC [1]: 9.4 µg/mL (≈ 13.3 µM)

Compound: CC(=O)N(CCC(c1ccc(Cl)c(Cl)c1)P(=O)(OCOC(=O)C(C)(C)C)OCOC(=O)C(C)(C)C)OC(C)c1ccc(C)cc1 (stereo not drawn) [Compound 7k, ({[1-(3,4-Dichlorophenyl)-3-{N-[1-(4-methylphenyl)ethoxy]acetamido}propyl]({[(2,2-dimethylpropanoyl)oxy]methoxy})phosphoryl}oxy)methyl 2,2-dimethylpropanoate]
- MIC [1]: 12.5 µg/mL (≈ 18.2 µM)

Compound: Diammonium [1-(3,4-dichlorophenyl)-3-[N-(4-phenylbutoxy)acetamido]propyl] phosphonate [Compound 6g]
- Mtb MIC [1]: 3.1 µM
- Mtb DXR percent remaining enzyme activity at 100 μM [2]: (99.10) percent
- IC50 [3]: 63.3 ± 16.7 µM
- Pf DXR percent remaining enzyme activity at 100 μM [4]: (25.64) percent

Compound: Diammonium (3-{N-[(4-bromophenyl) methoxy] acetamido}-1-(3,4-dichlorophenyl) propyl) phosphonate [Compound 6h]
- Mtb MIC [1]: > 92 µM
- Mtb DXR percent remaining enzyme activity at 100 μM [2]: (72.30) percent
- IC50 [3]: 67.8 ± 3.57 µM
- Pf DXR percent remaining enzyme activity at 100 μM [4]: (53.07) percent

Compound: CC(=O)N(CCC(c1ccc(Cl)c(Cl)c1)P(=O)(OCOC(=O)C(C)(C)C)OCOC(=O)C(C)(C)C)OC(C)c1ccc(C(F)(F)F)cc1 (stereo not drawn) [Compound 7m, ({[1-(3,4-Dichlorophenyl)-3-{N-[1-(4-trifluoromethylphenyl)ethoxy]acetamido}propyl]({[(2,2-dimethylpropanoyl)oxy]methoxy})phosphoryl}oxy)methyl 2,2-dimethylpropanoate]
- MIC [1]: > 100 µg/mL

Compound: CC(=O)N(CCC(c1ccc(Cl)c(Cl)c1)P(=O)(OCOC(=O)C(C)(C)C)OCOC(=O)C(C)(C)C)OCc1ccc(Br)cc1 (stereo not drawn) [Compound 7h, {[(3-{N-[(4-Bromophenyl)methoxy]acetamido}-1-(3,4-dichlorophenyl)propyl)({[(2,2-dimethylpropanoyl)oxy]methoxy})phosphoryl]oxy}methyl 2,2-dimethylpropanoate]
- MIC [1]: 6.25 µg/mL (≈ 8.45 µM)

Compound: CC(=O)N(CCC(c1ccc(Cl)c(Cl)c1)P(=O)(OCOC(=O)C(C)(C)C)OCOC(=O)C(C)(C)C)OCc1ccc2ccccc2c1 (stereo not drawn) [Compound 7c, ({[1-(3,4-Dichlorophenyl)-3-{N-[(naphthalen-2-yl)methoxy]acetamido}propyl]({[(2,2-dimethylpropanoyl)oxy]methoxy})phosphoryl}oxy)methyl-2,2-dimethylpropanoate]
- MIC [1]: 6.25 µg/mL (≈ 8.8 µM)

Compound: CC(=O)N(CCC(c1ccc(Cl)c(Cl)c1)P(=O)(OCOC(=O)C(C)(C)C)OCOC(=O)C(C)(C)C)OCc1ccc(C(C)C)cc1 (stereo not drawn) [Compound 7f, ({[1-(3,4-Dichlorophenyl)-3-(N-{[4-(propan-2-yl)phenyl]methoxy}acetamido)propyl]({[(2,2-dimethylpropanoyl)oxy]methoxy})phosphoryl}oxy) methyl 2,2-dimethylpropanoate]
- MIC [1]: 12.5 µg/mL (≈ 17.8 µM)
